Sampled rows, rich in hits. Any-hit rate of the full collection: about 3.1%.
T cruzi inh: T. cruzi replication inhibition; inhibition, % (test concentration not listed); T. cruzi beta-gal in NIH3T3, luminescence, 90 h; 1.4% of 300,000 active;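 active = mean inhibition across valid replicates above about 55%, limit read from the data; inconclusive = mean below that limit but half or more replicates reach it; inactive = mean below it, under half of replicates reach it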;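 also: signal also drops with host cell toxicity which is not excluded here; 0% = plate median of DMSO wells and 100% = zero luminescence signal; higher percent means less beta-gal luminescence so fewer parasites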
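Assay system: NIH/3T3 host cells with β-galactosidase reporter T. cruzi; input: 5,000 host fibroblasts per well; compound: single 50 nL compound addition per well in DMSO; timing: ≥90 h infection period, 3 h prior cell attachment; measured by: GalScreen β-gal luminescence, detergent lysis, 60 min; evaluation: percent inhibition of parasite-derived β-gal signal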
PolyA inh: yeast polyadenylation inhibition; S. cerevisiae SKY197-pL101 polyadenylation reporter, beta-gal luminescence; efflux-impaired pdr1/pdr3 knockout yeast; score 100 = 6 SD above DMSO; activity score, % at 12 µM; 0.02% of 300,000 active; AID 1875;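 active = lowest replicate activity score at least 50, where 100 means six control SD above control mean; inconclusive = lowest score under 50 but half or more replicates reach 50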;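 also: yeast exposed to compound for 9 h at 30 °C; higher score means more reporter readthrough which indicates perturbed polyadenylation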
Calb FLC: affects C. albicans growth with fluconazole. 0.57% of 300,000 active. C. albicans CaCi-2 + fluconazole, Alamar Blue growth, 48 h. growth inhibition, % (concentration not given with the values);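 active = growth inhibition above about 58% in most replicates, limit read from the data, passing the limit was not always enough; inconclusive = exactly half the replicates above a set limit; inactive = most replicates below a set limit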;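 also: all wells also contain fluconazole at 8 µg/ml as a sub-toxic cotreatment; 0% = median of DMSO wells and 100% = median of geldanamycin control wells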
Beta cell apopt: beta cell apoptosis inhibition; INS-1E cytokine-induced death, ATP luminescence, 48 h; percent of positive-control rescue, neutral wells zero; protection from apoptosis, % (no concentration beside the values); 0.8% of 300,000 active; AID 435005;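 active = Every replicate reaches about 75%, or at least half do and their mean reaches it too, limit read from the data; inconclusive = At least half of replicates reach the limit but their mean does not; inactive = Under half of replicates reach the limit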;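 also: 0% = cytokine-treated negative control wells and 100% = positive control rescue; higher means more ATP so stronger rescue from cytokine killing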
CSC inhib: blocks cancer stem cells. cancer stem cell-like cells viability, luminescence. inhibition, % at 7.5 µM. 1.1% of 300,000 active; in the data active = inhibition above about 75%; inconclusive = no clear call, values can overlap the other calls; tested in HMLE shEcad cells
HIF activator: HIF pathway transcriptional activation. U2OS HRE-luciferase reporter, luminescence; normalized: DMSO 0%, desferrioxamine 100%. activation, % at 7.5 µM (by protocol). 0.32% of 300,000 active;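 active = mean activation of at least 10% of the iron chelator positive control signal, with at least half of replicates also reaching 10%; inconclusive = mean and replicate majority disagree about reaching 10%; inactive = mean and most replicates under 10%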
* marks the source's active call; other numbers are inactive results; u = inconclusive; x = no result shown.

SMILES | T cruzi inh | PolyA inh | Calb FLC | Beta cell apopt | CSC inhib | HIF activator
Cn1nc(-c2ccc(NCCO)c([N+](=O)[O-])c2)c2ccccc2c1=O | 12 | -3 | 3 | -1 | -5 | 0
Cc1ccc([N+](=O)[O-])cc1Nc1nc(N2CCCC2)nc(N2CCCC2)n1 | 1 | 11 | -1 | 4 | 2 | -19
Cc1cc(/C=C2/SC(=S)N(c3cccc(Cl)c3)C2=O)c(C)n1-c1cccnc1 | 21 | 0 | 1 | 125* | x | 0
Cc1cc2oc(=O)c(CC(=O)NCCCO)c(C)c2c2occ(C(C)(C)C)c12 | 1 | 7 | 16 | -9 | 21 | -1
Cc1cc(C)c2cc(CN(Cc3cccnc3)C(=O)c3ccc(F)cc3)c(Cl)nc2c1 | 59* | -15 | -3 | 23 | -9 | 0
CCOc1cc(CNCCCN2CCOCC2)ccc1OCC(=O)NC(C)(C)C | 63* | -14 | -15 | -17 | -10 | 0
Cc1cccc(C(=O)NC(=S)NNC(=O)Cc2ccccc2)c1 | -22 | -38 | 95* | 10 | -7 | 0
COc1cc(C2CC(=O)C3=C(C2)Nc2ncnn2C3c2cccs2)cc(OC)c1OC (stereo unspecified) | 11 | 5 | 2 | -2 | 0 | 0
Fc1cccc(Cl)c1-c1nnc2ccc3ccccc3n12 | 32 | 4 | -30 | 101* | -6 | 1
CCN(CC)c1ccc(/C=N/NC(=O)c2c(Cl)cnn2C)c(O)c1 | 54 | -10 | 4 | 95* | -6 | 15*
O=C(O)c1ccc(Cl)c(S(=O)(=O)N(Cc2ccccc2)c2ccc(F)cc2)c1 | -2 | -13 | 5 | 3 | 96* | -1
CC(=O)c1c(C)[nH]c(C(=O)Nc2nc(-c3ccc(-c4ccccc4)cc3)cs2)c1C | 69* | -3 | 35 | 44 | 50 | 1
COc1ccc(N(C(=O)c2cccnc2)S(=O)(=O)c2ccc(Cl)cc2)cc1 | -4 | -13 | 1 | -4 | x | 0
COc1ccc2c(C)cc(SCC(=O)c3ccc4c(c3)OCO4)nc2c1 | 59* | -14 | 0 | -3 | 30 | 1
CCCCc1nnc(NC(=O)c2ccc3[nH]c(=O)c(=O)[nH]c3c2)s1 | 4 | 25 | -3 | 4 | 11 | 197*
CCOc1ccc2nc(NC(=O)CSc3nnnn3C3CCCCC3)sc2c1 | 56* | 7 | 6 | -7 | -10 | 1
Cc1cc(C)c2c(N)c(C(=O)c3ccccc3)sc2n1 | 66* | 2 | -4 | 3 | -2 | 0
CCCS(=O)(=O)c1c(S(=O)(=O)CCC)c2c(C)cccn2c1C(=O)N/N=C/c1cc(O)cc(O)c1 | 0 | -12 | 69 | 65 | 132* | 4
O=C(NC(=S)NNC(=O)c1ccc(Cl)cc1Cl)c1cccnc1 | 7 | 5 | 0 | -3 | 14 | 1
COc1ccc(OC)c(NC(=O)CSc2ncnc3c2cnn3-c2ccccc2Cl)c1 | 15 | 4 | -2 | 129* | x | 0
CN(Cc1cnn(Cc2ccccc2)c1)C(=O)CN=C1NS(=O)(=O)c2ccccc21 | x | x | x | -4 | x | x
CCS(=O)(=O)c1ncc(Cl)c(C(=O)Nc2ccc(S(=O)(=O)N(C)c3ccccc3)cc2)n1 | 32 | -17 | 0 | 105* | 98* | -4
O=C(OCCNc1nc(-c2ccccc2)nc2ccccc12)c1cccnc1 | 47 | 7 | 53 | 1 | 5 | 0
COC(=O)CCSc1nc(N2CCOCC2)c2c(c1C#N)CC(C)(C)OC2 | -42 | 22 | 3 | -2 | -13 | -3
N#Cc1c(-c2ccccc2)nc(SCC(=O)Nc2ccc(OC(F)(F)Cl)cc2)[nH]c1=O | -9 | 11 | 9 | x | 34 | 0
SMILES | T cruzi inh | PolyA inh | Calb FLC | Beta cell apopt | CSC inhib | HIF activator
CN(C)CCNc1ccc(-c2nn(C)c(=O)c3ccccc23)cc1[N+](=O)[O-] | 72* | -2 | -14 | -9 | 7 | 0
Cn1cnnc1SCC(=O)c1ccc(OC(F)F)cc1 | 5 | 11 | 9 | 0 | -14 | -1
Cc1ccc(-c2nc(N/N=C/c3cccc([N+](=O)[O-])c3)c3ccccc3n2)cc1 | 17 | -20 | -4 | 0 | 62 | 1
O=C(Cc1cccc2ccccc12)Nc1ccc(OC(F)F)c(Cl)c1 | 29 | -5 | -21 | -10 | 11 | 1
Cc1c(Cl)cccc1NC(=O)c1nc(C)n(-c2cc(OC(C)C)c(Cl)cc2Cl)n1 | 56* | -9 | 9 | -15 | 21 | 1
O=C(Nc1sc2c(c1C(=O)c1ccc(Cl)cc1)CCCC2)c1cccnc1 | 34 | -8 | 84* | 4 | x | 0
COC(=O)C1N[C@@H]([C@@H](NC(=O)COc2ccccc2)C(=O)Nc2ccc(OC)cc2)SC1(C)C (stereo partly specified) | -8 | 13 | -7 | 3 | -5 | 0
CCc1nnc(NC(=O)c2ccc(S(=O)(=O)N3CCc4ccccc4C3)cc2)s1 | 12 | 17 | -3 | -3 | 4 | 0
O=[N+]([O-])c1cc(CN2CCCC2)c2cccnc2c1O | x | x | x | 5 | 34 | x
CCCn1nnc(NC(=S)NC(=O)c2cccs2)n1 | -8 | -3 | -5 | 1 | -13 | 1
CN(N)c1ccc2c(C(F)(F)F)cc(C(F)(F)F)nc2n1 | 4 | -22 | -4 | -5 | 5 | 0
COc1cccc(Oc2nc(-c3ccncc3)nc3ccccc23)c1 | 55* | -12 | 5 | -3 | 68 | 0
COc1ccc(Nc2nc(N3CCCCC3)nc3ccccc23)c(OC)c1 | 58* | -5 | 4 | 17 | 15 | -1
CC(=O)Nc1nc2ccccc2n1Cc1ccc(Cl)cc1 | u | -7 | 0 | 30 | 24 | 0
Nc1ccc(C(=O)N/N=C/c2sc(N3CCOCC3)nc2-c2ccccc2)cc1 | 9 | 6 | 5 | 5 | 4 | 0
COc1ccc(N2CCN(C(=O)c3cc4c(s3)-c3ccccc3S(=O)(=O)C4)CC2)cc1 | -7 | 6 | -9 | 0 | 2 | 0
Cc1nc(C#N)c(N/N=C/c2c(F)cccc2Cl)o1 | 6 | 9 | 16 | x | -14 | 1
O=C(c1ccccc1)c1cccc(C(=O)c2ccccc2)c1 | x | x | x | -1 | 6 | x
CC(C)C(=O)NC(c1cccc([N+](=O)[O-])c1)c1ccc2cccnc2c1O (stereo unspecified) | 45 | 6 | 6 | x | 100* | 95*
CCN(C(=O)c1cc2c(=O)[nH]c3ccc(C)cc3c2s1)c1cccc(C)c1 | 56* | -5 | 13 | 10 | 31 | 0
CSc1nnc(NC(=O)c2ccc(S(=O)(=O)N3CCOCC3)cc2)s1 | -17 | 20 | 0 | 5 | -9 | 1
Cc1ccccc1/C(N)=N/OC(=O)c1cccs1 | -1 | -17 | 5 | -8 | -10 | 3
CCOn1c(-n2nc(C)cc2C)nc2ccccc2c1=O | -33 | 6 | -2 | -5 | 5 | 0

Bioassay records as filed in PubChem BioAssay.
